Reference: ChEMBL document CHEMBL5058577, “EUbOPEN Chemogenomics Library 2 (Multiplex)” (2022)

Tested on: Fibroblast
Experiment: Multiplex assay against human fibroblast
Type: toxicity, cell-based
In short: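 Four dyes were applied at seeding to live cells: Hoechst33342, BioTracker Green Microtubule Cytoskeleton Dye, MitoTracker Red and Annexin V Alexa Fluor 680. Imaging after compound addition used a CQ1 microscope at 37°C and 5% CO2. CellPathfinder machine-learning gating then sorted cells into Hoechst high-intensity objects or normal cells, normal cells into healthy, pyknosed or fragmented nuclei, and pyknosed cells into mitotic or apoptotic, with tubulin, mitochondrial-mass and membrane-permeability phenotypes given as per cents of healthy-nucleus cells.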

[1] = 12 h, 1 µM, compound concentration 1 uM, replicate 1
[2] = 12 h, 1 µM, compound concentration 1 uM, replicate 2
[3] = 12 h, 10 µM, compound concentration 10 uM, replicate 1
[4] = 12 h, 10 µM, compound concentration 10 uM, replicate 2
[5] = 24 h, 1 µM, compound concentration 1 uM, replicate 1
[6] = 24 h, 1 µM, compound concentration 1 uM, replicate 2
[7] = 24 h, 10 µM, compound concentration 10 uM, replicate 1
[8] = 24 h, 10 µM, compound concentration 10 uM, replicate 2
[9] = 48 h, 1 µM, compound concentration 1 uM, replicate 1
[10] = 48 h, 1 µM, compound concentration 1 uM, replicate 2
[11] = 48 h, 10 µM, compound concentration 10 uM, replicate 1
[12] = 48 h, 10 µM, compound concentration 10 uM, replicate 2

With `Nc1nc(CC(=O)Nc2ccc(CCNC[C@H](O)c3ccccc3)cc2)cs1` [MIRABEGRON] the “Population Apoptotic (%)” value [1] was 53%, the “Population Fragmented Nuclei (%)” value [1] was 19% and the “Population Healthy Nuclei (%)” value [1] was 62%. For the same compound, the “Population Hoechst High Intensity Objects (%)” value [1] was 5%, the “Population Membrane Permeable-Phenotype (%)” value [1] was 0% and the “Population Mitochondria Different-Phenotype (%)” value [1] was 6%. For the same compound, the “Population Mitotic Cells (%)” value [1] was 46%, the “Population Normal (%)” value [1] was 94% and the “Population Pyknosed Nuclei (%)” value [1] was 18%. For the same compound, the “Population Tubulin-Different-Phenotype (%)” value [1] was 25%, the “Total Cell Count” value [1] was 164 and the “Population Apoptotic (%)” value [2] was 31%. For the same compound, the “Population Fragmented Nuclei (%)” value [2] was 27%, the “Population Healthy Nuclei (%)” value [2] was 52% and the “Population Hoechst High Intensity Objects (%)” value [2] was 4%. For the same compound, the “Population Membrane Permeable-Phenotype (%)” value [2] was 9%, the “Population Mitochondria Different-Phenotype (%)” value [2] was 12% and the “Population Mitotic Cells (%)” value [2] was 68%. For the same compound, the “Population Normal (%)” value [2] was 95%, the “Population Pyknosed Nuclei (%)” value [2] was 19% and the “Population Tubulin-Different-Phenotype (%)” value [2] was 46%. The “Total Cell Count” value [2] was 189, the “Population Apoptotic (%)” value [3] was 46% and the “Population Fragmented Nuclei (%)” value [3] was 15%. For the same compound, the “Population Healthy Nuclei (%)” value [3] was 75%, the “Population Hoechst High Intensity Objects (%)” value [3] was 3% and the “Population Membrane Permeable-Phenotype (%)” value [3] was 0%. The “Population Mitochondria Different-Phenotype (%)” value [3] was 4%, the “Population Mitotic Cells (%)” value [3] was 53% and the “Population Normal (%)” value [3] was 96%. For the same compound, the “Population Pyknosed Nuclei (%)” value [3] was 9%, the “Population Tubulin-Different-Phenotype (%)” value [3] was 19% and the “Total Cell Count” value [3] was 171. The “Population Apoptotic (%)” value [4] was 30%, the “Population Fragmented Nuclei (%)” value [4] was 31% and the “Population Healthy Nuclei (%)” value [4] was 41%. For the same compound, the “Population Hoechst High Intensity Objects (%)” value [4] was 5%, the “Population Membrane Permeable-Phenotype (%)” value [4] was 1% and the “Population Mitochondria Different-Phenotype (%)” value [4] was 3%. The “Population Mitotic Cells (%)” value [4] was 69%, the “Population Normal (%)” value [4] was 94% and the “Population Pyknosed Nuclei (%)” value [4] was 27%. For the same compound, the “Population Tubulin-Different-Phenotype (%)” value [4] was 45%, the “Total Cell Count” value [4] was 137 and the “Population Apoptotic (%)” value [5] was 59%. For the same compound, the “Population Fragmented Nuclei (%)” value [5] was 17%, the “Population Healthy Nuclei (%)” value [5] was 64% and the “Population Hoechst High Intensity Objects (%)” value [5] was 5%. For the same compound, the “Population Membrane Permeable-Phenotype (%)” value [5] was 1%, the “Population Mitochondria Different-Phenotype (%)” value [5] was 4% and the “Population Mitotic Cells (%)” value [5] was 40%. The “Population Normal (%)” value [5] was 94%, the “Population Pyknosed Nuclei (%)” value [5] was 18% and the “Population Tubulin-Different-Phenotype (%)” value [5] was 28%. The “Total Cell Count” value [5] was 156, the “Population Apoptotic (%)” value [6] was 58% and the “Population Fragmented Nuclei (%)” value [6] was 27%. For the same compound, the “Population Healthy Nuclei (%)” value [6] was 57%, the “Population Membrane Permeable-Phenotype (%)” value [6] was 9% and the “Population Mitochondria Different-Phenotype (%)” value [6] was 7%. For the same compound, the “Population Mitotic Cells (%)” value [6] was 41%, the “Population Pyknosed Nuclei (%)” value [6] was 14% and the “Population Tubulin-Different-Phenotype (%)” value [6] was 45%. The “Total Cell Count” value [6] was 179, the “Population Apoptotic (%)” value [7] was 53% and the “Population Fragmented Nuclei (%)” value [7] was 15%. For the same compound, the “Population Healthy Nuclei (%)” value [7] was 75%, the “Population Hoechst High Intensity Objects (%)” value [7] was 2% and the “Population Membrane Permeable-Phenotype (%)” value [7] was 0%. The “Population Mitochondria Different-Phenotype (%)” value [7] was 4%, the “Population Mitotic Cells (%)” value [7] was 46% and the “Population Normal (%)” value [7] was 97%. The “Population Pyknosed Nuclei (%)” value [7] was 8%, the “Population Tubulin-Different-Phenotype (%)” value [7] was 24% and the “Total Cell Count” value [7] was 181. The “Population Apoptotic (%)” value [8] was 55%, the “Population Fragmented Nuclei (%)” value [8] was 29% and the “Population Healthy Nuclei (%)” value [8] was 48%. For the same compound, the “Population Hoechst High Intensity Objects (%)” value [8] was 4%, the “Population Membrane Permeable-Phenotype (%)” value [8] was 4% and the “Population Mitochondria Different-Phenotype (%)” value [8] was 6%. For the same compound, the “Population Mitotic Cells (%)” value [8] was 44%, the “Population Normal (%)” value [8] was 95% and the “Population Pyknosed Nuclei (%)” value [8] was 21%. For the same compound, the “Population Tubulin-Different-Phenotype (%)” value [8] was 44%, the “Total Cell Count” value [8] was 131 and the “Population Apoptotic (%)” value [9] was 76%. The “Population Fragmented Nuclei (%)” value [9] was 23%, the “Population Healthy Nuclei (%)” value [9] was 60% and the “Population Hoechst High Intensity Objects (%)” value [9] was 7%. The “Population Membrane Permeable-Phenotype (%)” value [9] was 2%, the “Population Mitochondria Different-Phenotype (%)” value [9] was 6% and the “Population Mitotic Cells (%)” value [9] was 23%. The “Population Normal (%)” value [9] was 92%, the “Population Pyknosed Nuclei (%)” value [9] was 15% and the “Population Tubulin-Different-Phenotype (%)” value [9] was 28%. The “Total Cell Count” value [9] was 176, the “Population Apoptotic (%)” value [10] was 50% and the “Population Fragmented Nuclei (%)” value [10] was 40%. The “Population Healthy Nuclei (%)” value [10] was 52%, the “Population Hoechst High Intensity Objects (%)” value [10] was 2% and the “Population Membrane Permeable-Phenotype (%)” value [10] was 4%. The “Population Mitochondria Different-Phenotype (%)” value [10] was 10%, the “Population Mitotic Cells (%)” value [10] was 50% and the “Population Normal (%)” value [10] was 97%. The “Population Pyknosed Nuclei (%)” value [10] was 7%, the “Population Tubulin-Different-Phenotype (%)” value [10] was 32% and the “Total Cell Count” value [10] was 195. The “Population Apoptotic (%)” value [11] was 64%, the “Population Fragmented Nuclei (%)” value [11] was 18% and the “Population Healthy Nuclei (%)” value [11] was 74%. For the same compound, the “Population Hoechst High Intensity Objects (%)” value [11] was 4%, the “Population Membrane Permeable-Phenotype (%)” value [11] was 0% and the “Population Mitochondria Different-Phenotype (%)” value [11] was 4%. The “Population Mitotic Cells (%)” value [11] was 35%, the “Population Normal (%)” value [11] was 95% and the “Population Pyknosed Nuclei (%)” value [11] was 7%. For the same compound, the “Population Tubulin-Different-Phenotype (%)” value [11] was 21%, the “Total Cell Count” value [11] was 194 and the “Population Apoptotic (%)” value [12] was 75%. For the same compound, the “Population Fragmented Nuclei (%)” value [12] was 39%, the “Population Healthy Nuclei (%)” value [12] was 48% and the “Population Hoechst High Intensity Objects (%)” value [12] was 3%. For the same compound, the “Population Membrane Permeable-Phenotype (%)” value [12] was 6%, the “Population Mitochondria Different-Phenotype (%)” value [12] was 6% and the “Population Mitotic Cells (%)” value [12] was 25%. The “Population Normal (%)” value [12] was 96%, the “Population Pyknosed Nuclei (%)” value [12] was 12% and the “Population Tubulin-Different-Phenotype (%)” value [12] was 51%. The “Total Cell Count” value [12] was 132.
